Peptide text beside a SMILES is read from it.
Experiments:
[1] = tested on: Pseudomonas aeruginosa; test: Synergistic antibacterial activity against Pseudomonas aeruginosa ATCC […] incubated for 24 hrs in presence of Ciprofloxacin by checkerboard assay; assay type: functional
[2] = tested on: Pseudomonas aeruginosa; test: Synergistic antibacterial activity against Pseudomonas aeruginosa ATCC […] incubated for 24 hrs in presence of levofloxacin by checkerboard assay; assay type: functional
[3] = tested on: Pseudomonas aeruginosa; test: Synergistic antibacterial activity against Pseudomonas aeruginosa ATCC […] fractional inhibitory concentration incubated for 24 hrs in presence of daptomycin by checkerboard assay; assay type: functional
[4] = tested on: Klebsiella pneumoniae; test: Synergistic antibacterial activity against Klebsiella pneumoniae ATCC BAA-1705 fractional inhibitory concentration incubated for 24 hrs in presence of Ciprofloxacin by checkerboard assay; assay type: functional
Outline: (§1)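 Checkerboard assay in MH broth. Inoculum from an LB overnight culture set to 0.5 McFarland and diluted 1/150. […] Each agent was also titrated alone. Incubation 24 h at 37 °C. FIC = combination MIC/individual MIC; FICI = sum of the FICs. Triplicate.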

[5] = tested on: Staphylococcus aureus; test: Synergistic antibacterial activity against methicillin resistant Staphylococcus aureus ATCC BAA-1556 assessed as fractional inhibitory concentration incubated for 24 hrs in presence of clindamycin by checkerboard assay; assay type: functional
Outline: (§2)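 Checkerboard assay. Inoculum from an LB overnight culture at 0.5 McFarland, diluted 1/150 in MH media. […] Incubated 37 °C for 24 h. FICI = MIC combination/MIC alone summed over both agents. Triplicate.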

[6] = tested on: Escherichia coli; test: Synergistic antibacterial activity against Escherichia coli ATCC 25922 incubated for 24 hrs in presence of polymyxin B by checkerboard assay; assay type: functional; outline: as §1
[7] = tested on: Escherichia coli; test: Synergistic antibacterial activity against Escherichia coli ATCC 25922 fractional inhibitory concentration index incubated for 24 hrs in presence of polymyxin B by checkerboard assay; assay type: functional; outline: as §1
[8] = tested on: Staphylococcus aureus; test: Synergistic antibacterial activity against methicillin resistant Staphylococcus aureus ATCC BAA-1556 fractional inhibitory concentration incubated for 24 hrs in presence of metronidazole by checkerboard assay; assay type: functional; outline: as §2
[9] = tested on: Pseudomonas aeruginosa; test: Synergistic antibacterial activity against Pseudomonas aeruginosa ATCC […] incubated for 24 hrs in presence of meropenem by checkerboard assay; assay type: functional
[10] = tested on: Klebsiella pneumoniae; test: Synergistic antibacterial activity against Klebsiella pneumoniae ATCC BAA-1705 fractional inhibitory concentration index incubated for 24 hrs in presence of kanamycin by checkerboard assay; assay type: functional; outline: as §1
[11] = tested on: Pseudomonas aeruginosa; test: Synergistic antibacterial activity against Pseudomonas aeruginosa ATCC […] fractional inhibitory concentration incubated for 24 hrs in presence of metronidazole by checkerboard assay; assay type: functional
[12] = tested on: Klebsiella pneumoniae; test: Synergistic antibacterial activity against Klebsiella pneumoniae ATCC BAA-1705 fractional inhibitory concentration incubated for 24 hrs in presence of clindamycin by checkerboard assay; assay type: functional; outline: as §1
[13] = tested on: Staphylococcus aureus; test: Synergistic antibacterial activity against methicillin resistant Staphylococcus aureus ATCC BAA-1556 incubated for 24 hrs in presence of vancomycin by checkerboard assay; assay type: functional; outline: as §2
[14] = tested on: Staphylococcus aureus; test: Synergistic antibacterial activity against methicillin resistant Staphylococcus aureus ATCC BAA-1556 assessed as fractional inhibitory concentration index incubated for 24 hrs in presence of tetracycline by checkerboard assay; assay type: functional; outline: as §2
[15] = Membrano-lytic effect in mammalian membrane mimic DOPC/cholesterol (10:1) large unilamellar vesicles assessed as calcein leakage measured at 5 to 50 microg/ml measured after 100 mins by multimode microplate reader assay; assay type: cell membranes; conditions: dose 5-50 µg/ml
Outline: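 Calcein (70 mM) loaded into extruded 100 nm LUVs: DOPC:DOPG 7:3 (w/w) as the bacterial mimic, DOPC/cholesterol 10:1 (w/w) as the mammalian mimic. Free dye removed by gel filtration. Liposomes at 40 μM final lipid in PBS mixed 1:1 with peptide (5–50 μg/mL). Fluorescence (ex 490/em 520 nm) read every 10 min for 100 min; Triton X-100 defines 100% release. Triplicate.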

[16] = tested on: Klebsiella pneumoniae; test: Synergistic antibacterial activity against Klebsiella pneumoniae ATCC BAA-1705 assessed as fractional inhibitory concentration index incubated for 24 hrs in presence of tobramycin by checkerboard assay; assay type: functional; outline: as §1
[17] = tested on: Pseudomonas aeruginosa; test: Synergistic antibacterial activity against Pseudomonas aeruginosa ATCC […] incubated for 24 hrs in presence of tobramycin by checkerboard assay; assay type: functional
[18] = tested on: Klebsiella pneumoniae; test: Synergistic antibacterial activity against Klebsiella pneumoniae ATCC BAA-1705 fractional inhibitory concentration index incubated for 24 hrs in presence of metronidazole by checkerboard assay; assay type: functional
[19] = tested on: Klebsiella pneumoniae; test: Synergistic antibacterial activity against Klebsiella pneumoniae ATCC BAA-1705 fractional inhibitory concentration index incubated for 24 hrs in presence of daptomycin by checkerboard assay; assay type: functional; outline: as §1
[20] = tested on: Klebsiella pneumoniae; test: Synergistic antibacterial activity against Klebsiella pneumoniae ATCC BAA-1705 fractional inhibitory concentration index incubated for 24 hrs in presence of vancomycin by checkerboard assay; assay type: functional; outline: as §2
[21] = tested on: Pseudomonas aeruginosa; test: Synergistic antibacterial activity against Pseudomonas aeruginosa ATCC […] fractional inhibitory concentration index incubated for 24 hrs in presence of meropenem by checkerboard assay; assay type: functional
[22] = tested on: Pseudomonas aeruginosa; test: Synergistic antibacterial activity against Pseudomonas aeruginosa ATCC […] assessed as fractional inhibitory concentration index incubated for 24 hrs in presence of tetracycline by checkerboard assay; assay type: functional
[23] = tested on: Klebsiella pneumoniae; test: Synergistic antibacterial activity against Klebsiella pneumoniae ATCC BAA-1705 fractional inhibitory concentration index incubated for 24 hrs in presence of levofloxacin by checkerboard assay; assay type: functional; outline: as §1
[24] = tested on: Klebsiella pneumoniae; test: Synergistic antibacterial activity against Klebsiella pneumoniae ATCC BAA-1705 fractional inhibitory concentration incubated for 24 hrs in presence of daptomycin by checkerboard assay; assay type: functional; outline: as §1
[25] = tested on: Pseudomonas aeruginosa; test: Synergistic antibacterial activity against Pseudomonas aeruginosa ATCC […] fractional inhibitory concentration incubated for 24 hrs in presence of kanamycin by checkerboard assay; assay type: functional; outline: as §2
[26] = tested on: Escherichia coli; test: Synergistic antibacterial activity against Escherichia coli ATCC 25922 assessed as fractional inhibitory concentration incubated for 24 hrs in presence of clindamycin by checkerboard assay; assay type: functional; outline: as §1
[27] = tested on: Staphylococcus aureus; test: Synergistic antibacterial activity against methicillin resistant Staphylococcus aureus ATCC BAA-1556 fractional inhibitory concentration index incubated for 24 hrs in presence of Ciprofloxacin by checkerboard assay; assay type: functional; outline: as §2
[28] = tested on: Pseudomonas aeruginosa; test: Synergistic antibacterial activity against Pseudomonas aeruginosa ATCC […] fractional inhibitory concentration incubated for 24 hrs in presence of vancomycin by checkerboard assay; assay type: functional
[29] = tested on: Staphylococcus aureus; test: Synergistic antibacterial activity against methicillin resistant Staphylococcus aureus ATCC BAA-1556 assessed as fractional inhibitory concentration incubated for 24 hrs in presence of tetracycline by checkerboard assay; assay type: functional; outline: as §2
[30] = tested on: Escherichia coli; test: Synergistic antibacterial activity against Escherichia coli ATCC 25922 assessed as fractional inhibitory concentration index incubated for 24 hrs in presence of tetracycline by checkerboard assay; assay type: functional; outline: as §1
[31] = tested on: Staphylococcus aureus; test: Synergistic antibacterial activity against methicillin resistant Staphylococcus aureus ATCC BAA-1556 incubated for 24 hrs in presence of tetracycline by checkerboard assay; assay type: functional; outline: as §2
[32] = tested on: Staphylococcus aureus; test: Synergistic antibacterial activity against methicillin resistant Staphylococcus aureus ATCC BAA-1556 incubated for 24 hrs in presence of tobramycin by checkerboard assay; assay type: functional; outline: as §2
[33] = tested on: Staphylococcus aureus; test: Synergistic antibacterial activity against methicillin resistant Staphylococcus aureus ATCC BAA-1556 assessed as fractional inhibitory concentration index incubated for 24 hrs in presence of clindamycin by checkerboard assay; assay type: functional; outline: as §2
[34] = tested on: Escherichia coli; test: Synergistic antibacterial activity against Escherichia coli ATCC 25922 fractional inhibitory concentration index incubated for 24 hrs in presence of vancomycin by checkerboard assay; assay type: functional; outline: as §2
[35] = tested on: Klebsiella pneumoniae; test: Synergistic antibacterial activity against Klebsiella pneumoniae ATCC BAA-1705 fractional inhibitory concentration incubated for 24 hrs in presence of kanamycin by checkerboard assay; assay type: functional; outline: as §1

SMILES | MIC [1] | MIC [2] | FIC [3] | FIC [4] | FIC [5] | MIC [6] | fractional inhibitory concentration index (FICI) [7] | FIC [8] | MIC [9] | fractional inhibitory concentration index (FICI) [10] | FIC [11] | FIC [12] | MIC [13] | fractional inhibitory concentration index (FICI) [14] | fractional inhibitory concentration index (FICI) [16] | fractional inhibitory concentration index (FICI) [18] | fractional inhibitory concentration index (FICI) [19] | fractional inhibitory concentration index (FICI) [20] | fractional inhibitory concentration index (FICI) [21] | fractional inhibitory concentration index (FICI) [22] | further results
N=C(N)NCCC[C@@H]1NC(=O)[C@H](CCCNC(=N)N)NC(=O)[C@H](CCCNC(=N)N)NC(=O)[C@H](Cc2c[nH]c3ccccc23)NC(=O)[C@H](Cc2c[nH]c3ccccc23)NC(=O)[C@H](Cc2c[nH]c3ccccc23)NC(=O)[C@H](Cc2c[nH]c3ccccc23)NC(=O)[C@H](CCCNC(=N)N)NC(=O)[C@H](CCCNC(=N)N)NC1=O | 0.125 µg/mL | 0.125 µg/mL | 0.063 | 0.0625 | 0.249 | 0.25 µg/mL | 0.375 | 0.063 | 0.125 µg/mL | 0.375 | 0.25 | 0.0039 | 0.5 µg/mL | 0.5 | 0.375 | 0.281 | 0.516 | 0.563 | 0.375 | 0.375 | Activity [15]: 13%; MIC [17]: 0.125 µg/mL; fractional inhibitory concentration index (FICI) [23]: 0.375; FIC [24]: 0.0156; FIC [25]: 0.0313; FIC [26]: 0.063; fractional inhibitory concentration index (FICI) [27]: 0.625; FIC [28]: 0.063; FIC [29]: 0.25; fractional inhibitory concentration index (FICI) [30]: 0.375; MIC [31]: 0.0625 µg/mL; MIC [32]: 0.125 µg/mL; fractional inhibitory concentration index (FICI) [33]: 0.499; fractional inhibitory concentration index (FICI) [34]: 0.531; FIC [35]: 0.125
N=C(N)NCCC[C@@H]1NC(=O)[C@H](CCCNC(=N)N)NC(=O)[C@H](CCCNC(=N)N)NC(=O)[C@H](CCCNC(=N)N)NC(=O)[C@H](Cc2c[nH]c3ccccc23)NC(=O)[C@H](Cc2c[nH]c3ccccc23)NC(=O)[C@H](Cc2c[nH]c3ccccc23)NC(=O)[C@H](Cc2c[nH]c3ccccc23)NC(=O)[C@H](CCCNC(=N)N)NC(=O)[C@H](CCCNC(=N)N)NC1=O (cyclo(RRRRRRWWWW)) | 0.125 µg/mL | 0.125 µg/mL | 0.0156 | 0.0625 | 0.248 | 0.125 µg/mL | 0.313 | 0.063 | 0.25 µg/mL | 0.5 | 0.125 | 0.016 | 0.25 µg/mL | 0.5 | 0.5 | 0.313 | 0.375 | 0.313 | 0.5 | 0.5 | fractional inhibitory concentration index (FICI) [23]: 0.375; FIC [24]: 0.125; FIC [25]: 0.0156; FIC [26]: 0.063; fractional inhibitory concentration index (FICI) [27]: 0.75; FIC [28]: 0.0313; FIC [29]: 0.25; fractional inhibitory concentration index (FICI) [30]: 0.313; MIC [31]: 0.0625 µg/mL; MIC [32]: 0.0625 µg/mL; fractional inhibitory concentration index (FICI) [33]: 0.498; fractional inhibitory concentration index (FICI) [34]: 0.563; FIC [35]: 0.25
